# Source: PubChem (several laboratories)
# Compounds with a hit are over-represented: about 3.3% of the library has one in this group of screens.
# ABCB6 inh MLPCN – ABCB6 transporter inhibitors, primary screen, K562-ABCB6 cells, flow cytometry, MLPCN library; ATP-binding cassette sub-family B member 6 (Homo sapiens), Q9NP58; K562-ABCB6 porphyrin accumulation, 1 h; hits give low values; fluorescence ratio to DMSO, % at 10 µM; hit rate 0.19% among 360,000;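 active = fluorescence ratio to DMSO below 75%, the collection mean minus 3 SD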;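 also: signal is porphyrin accumulated inside mitochondria; 100% equals median channel fluorescence of DMSO control wells; lower ratio means ABCB6 inhibition with less porphyrin fluorescence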
# Target sequence (Q9NP58 whole entry, looked up): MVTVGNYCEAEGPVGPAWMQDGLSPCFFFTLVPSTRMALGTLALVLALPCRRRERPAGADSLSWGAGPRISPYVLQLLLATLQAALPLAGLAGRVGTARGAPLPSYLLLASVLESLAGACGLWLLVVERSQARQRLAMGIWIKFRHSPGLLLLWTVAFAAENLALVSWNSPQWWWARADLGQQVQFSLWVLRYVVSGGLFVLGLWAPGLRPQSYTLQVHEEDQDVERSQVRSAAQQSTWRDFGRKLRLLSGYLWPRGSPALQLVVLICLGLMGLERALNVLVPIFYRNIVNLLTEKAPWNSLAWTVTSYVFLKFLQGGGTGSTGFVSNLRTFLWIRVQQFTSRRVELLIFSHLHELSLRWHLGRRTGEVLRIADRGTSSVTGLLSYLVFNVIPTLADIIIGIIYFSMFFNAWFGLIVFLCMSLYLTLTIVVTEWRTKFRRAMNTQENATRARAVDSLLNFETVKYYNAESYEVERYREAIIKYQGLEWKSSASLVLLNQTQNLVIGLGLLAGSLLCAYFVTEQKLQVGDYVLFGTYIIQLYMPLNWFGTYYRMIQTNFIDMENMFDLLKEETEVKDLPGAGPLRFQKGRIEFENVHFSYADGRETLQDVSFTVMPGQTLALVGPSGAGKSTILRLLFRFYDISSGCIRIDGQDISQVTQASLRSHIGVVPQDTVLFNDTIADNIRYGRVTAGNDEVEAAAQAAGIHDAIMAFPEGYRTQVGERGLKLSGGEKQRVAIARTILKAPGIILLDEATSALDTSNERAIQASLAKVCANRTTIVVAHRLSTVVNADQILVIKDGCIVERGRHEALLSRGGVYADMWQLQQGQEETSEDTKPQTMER
# STAT3 act-1 – IL-6 driven STAT3 reporter potentiators, primary screen, U3A cells, luciferase, luminescence, MLSCN library | IL-6 STAT3-luciferase reporter; 100% = signal with IL-6 EC80 alone | activation (% of control), % at 5.6 µM | hit rate 0.91% among 190,000 | AID 871, 2007;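 active = activation above the screen-wide mean of compound activation plus 3 SD, cut at about 130% in these data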;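 also: 0% = background luminescence of wells with medium and substrate only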
#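 Material: STAT3-luciferase reporter U3A cells; Probe or stimulus: IL-6 (33 ng/mL); Incubation: compound pre-incubation 1 h before IL-6, then 6 h stimulation at 37 °C; Technique: luminescence from STAT3-driven luciferase reporter; Evaluation: % activation versus median of IL-6-stimulated wells; Controls: IL-6-only high control.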
# FXN GAA850 act – FXN promoter activators, primary screen, cell-based, luciferase luminescence, HEK293 lucGAA850 | hit rate 0.56% among 360,000 | HEK293 lucGAA850 FXN promoter luciferase reporter, 24 h; percent of 10 µM SAHA response | activation, % at 6 µM | AID 540364, 2011;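 active = activation above the average of all compounds screened plus 3 SD, cutoff fixed separately per campaign, cut at about 7.5% in these data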;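 also: 0% = DMSO wells and 100% = 10 µM SAHA wells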
# AHR act – AHR activators, primary screen, cell-based, luminescence, luciferase reporter, human; Aryl hydrocarbon receptor (Homo sapiens), P35869; AHR-responsive luciferase reporter cells; activation, % at 5 µM; hit rate 2.5% among 320,000; AID 2796, 2010; in the data active = activation above about 47%;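 also: 0% = vehicle wells and 100% = reference agonist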
# STAT3 act-2 – STAT3 reporter potentiators, retest of hits, confirmation, U3A cells, luciferase, luminescence | shares compounds with STAT3 act-1 | potentiation (% of control), % at 5.7 µM | hit rate 64% among 1,200 | IL-6 potentiation; U3A cells lack STAT1; 100 means same as IL-6 alone;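 active = percent activation of the STAT3 luciferase reporter above a set limit taken from the earlier primary screen, cut at about 130% in these data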;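 also: 0% = background signal of medium plus substrate and 100% = median of IL-6 with DMSO wells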
# NFkB act STAT3ct – NF-kB reporter activators in human cells, counter-screen for STAT3 activator project; shares compounds with STAT3 act-1; NF-kappaB reporter activation; activation (% of control), % at 5.7 µM; hit rate 11% among 1,200; in the data active = activation above about 120%;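 also: reporter induced by TNF-alpha stimulation; 100% = median of stimulated DMSO wells and 0% = no signal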
# STAT1 act – STAT1 reporter activators, IFN-gamma induced, counter-screen for STAT3 activator project, cell-based, NIH 3T3, luciferase luminescence | shares compounds with STAT3 act-1 | NIH 3T3 STAT1-luciferase reporter | activation (% of control), % at 5.7 µM | hit rate 13% among 1,200 | AID 1318, 2008;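 active = activation above the solvent-only control well mean plus 3 SD, set per screening run, cut at about 120% in these data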;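 also: 100% = IFN-gamma with DMSO median signal so 100% means no change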
# Numbers without * were called inactive; . = no result given.
SMILES,ABCB6 inh MLPCN,STAT3 act-1,FXN GAA850 act,AHR act,STAT3 act-2,NFkB act STAT3ct,STAT1 act
CC1CC(C)CN(C(=O)CSC2=Nc3ccccc3C3=NC(Cc4c[nH]c5ccccc45)C(=O)N23)C1 (stereo not drawn),93.0,140.2*,-1.6,12.7,129.4,105.0,109.2
CON(C)S(=O)(=O)c1cccc(C(=O)Oc2ccc(N(C)S(=O)(=O)c3ccccc3)cc2)c1,97.0,.,-1.5,1.0,.,.,.
Cc1cc(NC(=O)CC(C)C)c(=O)n(Cc2ccccc2F)c1,92.0,.,1.8,1.6,.,.,.
Cc1c(CN2CCc3c([nH]c4ccccc34)C2CC(C)C)cnn1C (stereo not drawn),98.0,138.6*,3.9,19.3,143.1*,105.8,101.8
COC(=O)c1sccc1NC(=O)c1cc(C)on1,86.0,150.7*,1.9,-0.8,134.6*,103.5,103.4
CCOC(=O)c1c(C)[nH]c(C(=O)OCC(=O)Nc2cc(C)c(Cl)cc2OC)c1C,94.0,142.4*,-0.4,19.3,126.8,102.4,104.5
O=C(O)c1ccc(CNC(=O)c2ccc(C(F)(F)F)cc2)cc1,95.0,148.9*,0.4,13.8,168.3*,104.5,105.0
COc1ccc(CNC(=O)COC(=O)c2nc3nc(C)cc(C)n3n2)cc1,99.0,.,0.9,0.9,.,.,.
Fc1ccccc1C1c2[nH]c3ccccc3c2CCN1CCCn1cccn1 (stereo not drawn),92.0,144.0*,-0.1,22.9,132.6,101.7,93.0
Cc1cccc2nc(CSc3nc4[nH]ncc4c(=O)n3-c3ccccc3Cl)cc(=O)n12,102.0,136.4*,3.1,27.6,151.7*,96.2,87.6
CCOCCCNC(=O)c1ccc2c(c1)N=C(CC)c1cc(Br)ccc1S2,94.0,157.2*,-1.8,8.9,122.0,160.3*,119.3
CC(=O)Nc1cccc(OCC(=O)NS(=O)(=O)c2ccc(Cl)cc2)c1,130.0,98.7,0.2,4.2,.,.,.
C=CCn1c(SCC#N)nc2ccccc2c1=O,93.0,136.2*,6.2,11.5,121.9,99.5,103.7
CC(=O)c1cccc2c(O)c(C3=Nc4ccccc4C3=O)[nH]c12,99.0,138.4*,1.0,60.8*,151.8*,136.4*,181.1*
COc1ccc2c(c1)Cc1sc(NC(=O)c3ccco3)nc1-2,99.0,82.6,4.2,-6.2,.,.,.
O=C(Cc1ccccc1)Nc1nc(-c2cccc([N+](=O)[O-])c2)cs1,98.0,90.9,2.4,-8.6,.,.,.
O=S(=O)(c1ccc2c(c1)OCCO2)C1CCC(S(=O)(=O)c2c(F)cccc2F)CC1 (stereo not drawn),89.0,.,-1.1,12.5,.,.,.
COc1ccc(NC(=O)c2nc[nH]c2C(=O)NCc2ccccc2)cc1,98.0,.,1.0,4.9,.,.,.
O=C1NC(c2ccc3ccccc3c2)Nc2ccccc21 (stereo not drawn),99.0,.,-2.4,.,.,.,.
Cc1ccc(C)c(S(=O)(=O)Nc2cc(SCC(=O)O)c(O)c3ccccc23)c1,88.0,143.0*,-1.6,31.4,145.6*,104.9,107.8
CCOc1cc(NC(=S)NCCCN2CCOCC2)c(OCC)cc1NC(=O)C1CC1,104.0,94.8,2.5,5.7,.,.,.
CC1CN(Cc2ccc(Cl)cc2Cl)CC(C)O1 (stereo not drawn),100.0,141.6*,2.7,3.5,128.9,118.2,125.2*
CCc1nc2c(OCc3cccc(Cl)c3)cccn2c1N(C)C(=O)CC(C)C,95.0,.,-2.3,.,.,.,.
CN1C(=O)c2ccccc2C(C(=O)NCCCN2CCCC2=O)C1c1c[nH]c2ccccc12 (stereo not drawn),.,152.4*,.,26.3,135.6*,105.0,100.0
O=C(Nc1ccc(Cl)cn1)c1ccc2ccccc2n1,94.0,177.7*,1.3,37.2,191.6*,130.5*,137.5*
SMILES,ABCB6 inh MLPCN,STAT3 act-1,FXN GAA850 act,AHR act,STAT3 act-2,NFkB act STAT3ct,STAT1 act
O=c1cc(O)c2ccccc2n1Cc1ccccc1F,94.0,137.9*,0.4,-0.2,97.6,106.6,103.6
O=C(O)CCC(C(=O)O)n1c(O)c(C2=c3ccccc3=NC2=O)sc1=S (stereo not drawn),97.0,145.4*,-2.7,18.2,138.1*,104.7,96.8
Cn1c(C(=O)c2ccccc2[N+](=O)[O-])nc2ccccc21,104.0,144.9*,0.7,48.0*,142.4*,96.0,94.1
O=C(O)c1cc(Cl)c2ccccc2c1O,99.0,138.9*,2.7,30.7,130.5,108.8,107.2
O=C(Nc1cc(Cl)ccc1-n1cncn1)c1cn2ccccc2n1,92.0,.,1.2,26.5,.,.,.
O=S1(=O)CCOC[C@H](Cc2ccccc2)N1Cc1ccc(Cl)cc1,98.0,.,1.9,8.9,.,.,.
NC(=O)C1CCN(c2nc(-c3cccs3)cs2)CC1,94.0,.,3.2,6.6,.,.,.
FC(F)(F)c1cc(Cl)c2nc(-c3ccccc3)cn2c1,100.0,158.2*,5.0,74.1*,173.1*,140.2*,202.4*
Cc1cc(NCCN2CCOCC2)n2nc(C)c(-c3ccc(Cl)cc3)c2n1,97.0,94.0,-0.3,28.1,.,.,.
Cc1ccc2nc(NC(=S)NC(=O)c3ccc(OC(C)C)cc3)sc2c1,95.0,.,1.4,-1.8,.,.,.
CC(NC(=O)c1cc(-c2ccncc2)nc2ccc(Cl)cc12)C1CCCO1 (stereo not drawn),102.0,.,0.1,16.3,.,.,.
CCn1c(SCC(=O)N2CCCCC2)nc2c(c1=O)SCC2,92.0,.,0.1,-0.2,.,.,.
COc1cc(Nc2cc(C)nc3ncnn23)cc(OC)c1OC,101.0,98.6,-1.7,-0.7,.,.,.
CC1CC1c1ccc(/C=C(\C#N)C(=O)Nc2ccc(Cl)cc2Cl)o1 (stereo not drawn),99.0,89.3,1.3,5.2,.,.,.
O=Cc1ccc2cccnc2n1,102.0,148.0*,2.1,13.1,145.9*,105.6,103.2
CC(=O)c1cccc(N=Nc2c(-c3ccccc3)[nH]n(-c3ccccc3)c2=O)c1,96.0,96.1,1.0,2.3,.,.,.
O=C(COC(=O)c1ccccc1[N+](=O)[O-])Nc1cc(S(=O)(=O)N2CCOCC2)ccc1N1CCCC1,96.0,102.7,0.1,0.5,.,.,.
O=[N+]([O-])c1ccc(NC(=S)NCCc2ccc(F)cc2)cc1,90.0,126.0,-1.1,22.6,.,.,.
Cc1ccc(S(=O)(=O)N(CC(=O)N2CCC(C)CC2)Cc2ccccc2F)cc1,97.0,100.4,1.4,4.2,.,.,.
Cc1ccc(C2=CC(c3cccs3)n3nnnc3N2)cc1 (stereo not drawn),100.0,146.5*,4.6,42.1,127.1,109.0,101.4
Cc1cc(Nc2nc(Cl)c(Cl)cc2Cl)n(-c2ccccc2)n1,93.0,142.6*,1.4,67.8*,122.9,109.2,105.6
